Measured values as given in ChEMBL document CHEMBL1132613 (J Med Chem, 1999).

Legend:
[1] = biological target: T1, 5-hydroxytryptamine receptor 1A (Rattus norvegicus, UniProt P19327); assay: Compound was tested for the displacement of [3H]-8-OH- DPAT from rat brain 5-hydroxytryptamine 1A receptor
T1 sequence (P19327 whole entry): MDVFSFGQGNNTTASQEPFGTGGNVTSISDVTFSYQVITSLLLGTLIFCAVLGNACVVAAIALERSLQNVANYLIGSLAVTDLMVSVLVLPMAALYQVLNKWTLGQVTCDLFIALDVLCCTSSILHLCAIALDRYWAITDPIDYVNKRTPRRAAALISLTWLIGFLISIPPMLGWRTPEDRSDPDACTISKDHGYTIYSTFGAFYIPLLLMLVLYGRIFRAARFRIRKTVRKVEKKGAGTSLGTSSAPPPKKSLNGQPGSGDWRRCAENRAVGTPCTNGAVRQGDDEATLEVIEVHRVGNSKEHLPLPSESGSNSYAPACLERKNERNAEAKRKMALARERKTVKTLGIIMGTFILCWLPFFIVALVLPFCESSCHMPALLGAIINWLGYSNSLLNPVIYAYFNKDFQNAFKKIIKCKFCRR
Summary of the method: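 Pooled rat hippocampal membranes were preincubated at 37 °C. Buffer was 50 mM Tris HCl pH 7.4 with 0.5 mM Na2EDTA, 10 mM MgCl2, 0.1% Na ascorbate and pargyline. 200–400 μg protein was incubated with [3H]-8-OH-DPAT for 15 min at 37 °C, then GF/C filtered and scintillation counted. Nonspecific binding was defined with 10 μM 5-HT. Triplicate tubes.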

[2] = biological target: 5-hydroxytryptamine receptor 2A (Homo sapiens, UniProt P28223); assay: Compound was tested for the displacement of [125I]DOI from cloned human 5-hydroxytryptamine 2A receptor
Summary of the method: (§1)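 Membranes from AV12 hamster fibroblasts stably expressing human 5-HT2A or 5-HT2C. [125I]DOI was about 0.07–0.15 nM final. Buffer was 50 mM Tris-HCl pH 7.4 with 10 μM pargyline, 9.75 mM MgCl2, 0.5 mM Na2-EDTA and 0.1% Na ascorbate. Incubation was 30 min at 37 °C with about 40 μg protein (2A) or 30 μg (2C). Nonspecific binding used 1 μM ketanserin (2A) or 10 μM mianserin (2C). Read by gamma counting; sigmoid nonlinear regression.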

[3] = biological target: T2, 5-hydroxytryptamine receptor 2C (Homo sapiens, UniProt P28335); assay: Compound was tested for the displacement of [125I]DOI from cloned human 5-hydroxytryptamine 2C receptor; summary of the method: as §1
T2 sequence (P28335 whole entry): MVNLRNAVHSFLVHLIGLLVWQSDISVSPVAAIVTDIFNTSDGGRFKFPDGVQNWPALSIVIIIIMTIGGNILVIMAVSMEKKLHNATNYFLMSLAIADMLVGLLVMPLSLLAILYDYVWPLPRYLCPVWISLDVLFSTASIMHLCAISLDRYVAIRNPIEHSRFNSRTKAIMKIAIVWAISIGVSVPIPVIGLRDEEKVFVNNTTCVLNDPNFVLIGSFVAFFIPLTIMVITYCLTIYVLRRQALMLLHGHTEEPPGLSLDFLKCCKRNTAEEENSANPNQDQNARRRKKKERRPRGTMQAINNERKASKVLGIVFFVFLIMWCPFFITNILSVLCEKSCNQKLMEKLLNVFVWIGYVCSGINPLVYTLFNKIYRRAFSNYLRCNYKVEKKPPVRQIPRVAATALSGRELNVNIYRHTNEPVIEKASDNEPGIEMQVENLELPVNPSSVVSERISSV

[4] = biological target: 5-hydroxytryptamine receptor 2B (Homo sapiens, UniProt P41595); assay: Compound was tested for the displacement of [3H]5-HT from cloned human 5-hydroxytryptamine 2B receptor
Summary of the method: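 Membranes from AV12 cells stably expressing human 5-HT2B, 100–150 μg protein. [3H]-5-HT was about 2 nM (1.7–2.5 nM) final. Buffer was 50 mM Tris pH 7.4 with 3 mM CaCl2, 10 μM pargyline and 0.1% ascorbic acid. Drug dilutions spanned 6 log units. Incubation was 15 min at 37 °C. Nonspecific binding used 10 μM 5-HT or 1-NP. PEI-soaked GF/B filtration, scintillation counting, triplicate, sigmoid nonlinear regression.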

Rattus norvegicus [5] = assay: Percentage of animals failing to emit 50 lever presses within 15 min in DOI trained rats at a compound dose of 16 mg/kg; type: functional
Summary of the method: (§2)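 Male Sprague–Dawley rats (200–220 g) in a two-lever, FR50 food-reinforced task. Rats were trained to discriminate saline from LSD tartrate (0.08 mg/kg), DOI HCl (0.4 mg/kg) or LY293284 (0.025 mg/kg) in 15-min sessions. %SDL is the share of rats making over 80% of presses on the drug lever. %D is the share failing to make 50 presses within 15 min. ED50 by Litchfield–Wilcoxon log-probit.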

Rattus norvegicus [6] = assay: Percentage of animals failing to emit 50 lever presses within 15 min in DOI trained rats at a compound dose of 4 mg/kg; type: functional; summary of the method: as §2
Rattus norvegicus [7] = assay: Percentage of animals failing to emit 50 lever presses within 15 min in DOI trained rats at a compound dose of 8 mg/kg; type: functional; summary of the method: as §2
Rattus norvegicus [8] = assay: Percentage of animals failing to emit 50 lever presses within 15 min in LSD trained rats at a compound dose of 16 mg/kg; type: functional; summary of the method: as §2
Rattus norvegicus [9] = assay: Percentage of animals failing to emit 50 lever presses within 15 min in LSD trained rats at a compound dose of 2.0 mg/kg; type: functional; summary of the method: as §2
Rattus norvegicus [10] = assay: Percentage of animals failing to emit 50 lever presses within 15 min in LSD trained rats at a compound dose of 4.0 mg/kg; type: functional
Summary of the method: (§3)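 Two-lever drug discrimination in male Sprague–Dawley rats (200–220 g at start), trained against saline on LSD tartrate (0.08 mg/kg), DOI HCl (0.4 mg/kg) or LY293284 (0.025 mg/kg). FR50 food-pellet reinforcement, levers counterbalanced, 15-min sessions at 22–24 °C. %D is the share of tested rats not completing 50 lever presses within 15 min.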

Rattus norvegicus [11] = assay: Percentage of animals failing to emit 50 lever presses within 15 min in LSD trained rats at a compound dose of 8.0 mg/kg; type: functional; summary of the method: as §3
Rattus norvegicus [12] = assay: Percentage of animals failing to emit 50 lever presses within 15 min in […] trained rats at a compound dose of 16 mg/kg; type: functional; summary of the method: as §3
Rattus norvegicus [13] = assay: Percentage of animals failing to emit 50 lever presses within 15 min in […] trained rats at a compound dose of 2 mg/kg; type: functional; summary of the method: as §3
Rattus norvegicus [14] = assay: Percentage of animals failing to emit 50 lever presses within 15 min in […] trained rats at a compound dose of 4 mg/kg; type: functional; summary of the method: as §3
Rattus norvegicus [15] = assay: Percentage of animals emitting >80% of lever presses in DOI trained rats at a compound dose of 12.6 uM/Kg; type: functional; summary of the method: as §2
Rattus norvegicus [16] = assay: Percentage of animals emitting >80% of lever presses in DOI trained rats at a compound dose of 25.3 uM/Kg; type: functional; summary of the method: as §2
Rattus norvegicus [17] = assay: Percentage of animals emitting >80% of lever presses in DOI trained rats at a compound dose of 50.6 uM/Kg; type: functional; summary of the method: as §2
Rattus norvegicus [18] = assay: Percentage of animals emitting >80% of lever presses in LSD trained rats at a compound dose of 25.3 uM/Kg; type: functional; summary of the method: as §2
Rattus norvegicus [19] = assay: Percentage of animals emitting >80% of lever presses in LSD trained rats at a compound dose of 50.6 uM/Kg; type: functional; summary of the method: as §2
Rattus norvegicus [20] = assay: Percentage of animals emitting >80% of lever presses in LSD trained rats at a compound dose of 6.32 uM/Kg; type: functional; summary of the method: as §2
Rattus norvegicus [21] = assay: Percentage of animals emitting >80% of lever presses in […] trained rats at a compound dose of 12.6 uM/Kg; type: functional; summary of the method: as §2
Rattus norvegicus [22] = assay: Percentage of animals emitting >80% of lever presses in […] trained rats at a compound dose of 25.3 uM/Kg; type: functional; summary of the method: as §2
Rattus norvegicus [23] = assay: Percentage of animals emitting >80% of lever presses in […] trained rats at a compound dose of 50.6 uM/Kg; type: functional; summary of the method: as §2
Rattus norvegicus [24] = assay: Percentage of animals emitting >80% of lever presses in […] trained rats at a compound dose of 6.32 uM/Kg; type: functional; summary of the method: as §2
Rattus norvegicus [25] = assay: Percentage of animals emitting >80% of lever presses in LSD trained rats at a compound dose of 12.6 uM/Kg; type: functional; summary of the method: as §2
Rattus norvegicus [26] = assay: Percentage of animals failing to emit 50 lever presses within 15 min in […] trained rats at a compound dose of 8 mg/kg; type: functional; summary of the method: as §3

Chain of 5-hydroxytryptamine receptor 2A (P28223 whole entry): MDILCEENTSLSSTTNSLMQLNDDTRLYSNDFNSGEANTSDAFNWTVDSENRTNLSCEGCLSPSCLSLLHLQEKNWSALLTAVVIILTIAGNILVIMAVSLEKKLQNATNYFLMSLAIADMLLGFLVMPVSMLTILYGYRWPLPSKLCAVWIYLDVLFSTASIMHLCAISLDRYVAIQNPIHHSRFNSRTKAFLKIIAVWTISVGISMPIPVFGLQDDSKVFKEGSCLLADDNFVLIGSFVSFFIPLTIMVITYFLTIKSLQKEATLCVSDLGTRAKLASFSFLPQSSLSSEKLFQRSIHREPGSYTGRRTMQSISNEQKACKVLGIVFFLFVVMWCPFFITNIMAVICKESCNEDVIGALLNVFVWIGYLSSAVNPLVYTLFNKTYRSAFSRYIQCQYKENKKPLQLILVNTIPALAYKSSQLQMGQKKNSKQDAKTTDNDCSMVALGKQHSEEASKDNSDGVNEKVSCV
Chain of 5-hydroxytryptamine receptor 2B (P41595 whole entry): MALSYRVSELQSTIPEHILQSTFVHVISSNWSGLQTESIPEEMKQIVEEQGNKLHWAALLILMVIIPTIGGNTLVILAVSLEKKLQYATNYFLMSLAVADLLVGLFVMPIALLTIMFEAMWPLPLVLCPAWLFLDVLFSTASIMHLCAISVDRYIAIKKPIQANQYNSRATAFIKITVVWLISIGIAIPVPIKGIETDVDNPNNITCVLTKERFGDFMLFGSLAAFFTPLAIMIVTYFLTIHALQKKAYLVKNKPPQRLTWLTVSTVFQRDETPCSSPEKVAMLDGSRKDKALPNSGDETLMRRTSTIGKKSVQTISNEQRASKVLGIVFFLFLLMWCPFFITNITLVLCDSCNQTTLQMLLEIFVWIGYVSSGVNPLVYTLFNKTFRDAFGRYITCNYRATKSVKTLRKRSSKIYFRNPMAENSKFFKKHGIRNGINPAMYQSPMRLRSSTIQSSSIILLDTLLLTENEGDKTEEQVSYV

## CN(C)CCc1c[nH]c2ccsc12
[1]
  Ki: 76 nM
[2]
  Ki: 276 nM
[3]
  Ki: 64 nM
[4]
  Ki: 214 nM
Rattus norvegicus [5]
  D: 62.5%
Rattus norvegicus [6]
  D: 11%
Rattus norvegicus [7]
  D: 78%
Rattus norvegicus [8]
  D: 62.5%
Rattus norvegicus [9]
  D: 25%
Rattus norvegicus [10]
  D: 22%
Rattus norvegicus [11]
  D: 36%
Rattus norvegicus [12]
  D: 0%
Rattus norvegicus [13]
  D: 8%
Rattus norvegicus [14]
  D: 30%
Rattus norvegicus [15]
  SDL: 37.5%
Rattus norvegicus [16]
  SDL: 0%
Rattus norvegicus [17]
  SDL: 0%
Rattus norvegicus [18]
  SDL: 12.5%
Rattus norvegicus [19]
  SDL: 0%
Rattus norvegicus [20]
  SDL: 0%
Rattus norvegicus [21]
  SDL: 57%
Rattus norvegicus [22]
  SDL: 71%
Rattus norvegicus [23]
  SDL: 83%
Rattus norvegicus [24]
  SDL: 50%
Rattus norvegicus [25]
  SDL: 43%
Rattus norvegicus [26]
  D: 22%
